Measurements: ChEMBL document CHEMBL2046351, “Discovery of cyclic sulfone hydroxyethylamines as potent and selective β-site APP-cleaving enzyme 1 (BACE1) inhibitors: structure-based design and in vivo reduction of amyloid β-peptides” (J Med Chem, 2012)

Tests used:
[1] = Drug uptake in C57BL/6 mouse blood at 60 umol/kg, po dosed in HS15/propylenglycol/citrate buffer, pH 4.75, 50 mM (10/5/85, v/v/v) measured 4 hrs post dosing by LC/MS/MS analysis; assay type: ADME, organism-based; details: read-out: Drug uptake
Outline: (§1)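 Male C57BL/6 mice dosed by oral gavage, 10 mL/kg. Blood sampled 0.25, 0.5, 1, 2, 4, 6 h; brain at 1 and/or 4 h; n = 3 per time. Blood acetonitrile-precipitated, brain water-homogenized then precipitated; LC-MS/MS with weighted linear calibration.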

[2] = AUC (0 to infinity) in C57BL/6 mouse at 60 umol/kg, po dosed in HS15/propylenglycol/citrate buffer, pH 4.75, 50 mM (10/5/85, v/v/v) by LC/MS/MS analysis; assay type: ADME, organism-based; parameters: dose 60 umol/kg, route oral, time infinity; details: plasma
Outline: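 Male C57BL/6 mice were dosed by oral gavage at 10 mL/kg. Blood was sampled at 0.25, 0.5, 1, 2, 4 and 6 h postdose, extracted by acetonitrile precipitation and quantified by LC-MS/MS (typical LLOQ 0.4 ng/mL). AUCinf was obtained by noncompartmental analysis of concentration–time profiles, weighting 1/Y, with at least three terminal log-linear points.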

Brain [3] = test: Drug uptake in C57BL/6 mouse brain at 60 umol/kg, po dosed in HS15/propylenglycol/citrate buffer, pH 4.75, 50 mM (10/5/85, v/v/v) measured 4 hrs post dosing by LC/MS/MS analysis; assay type: ADME, organism-based; details: in vivo, pH 4.75, 4 h; outline: as §1
Cytochrome P450 3A4 = Cytochrome P450 3A4 (Homo sapiens, UniProt P08684); test: Inhibition of CYP3A4; assay type: ADME
Chain of Cytochrome P450 3A4 (P08684 whole entry): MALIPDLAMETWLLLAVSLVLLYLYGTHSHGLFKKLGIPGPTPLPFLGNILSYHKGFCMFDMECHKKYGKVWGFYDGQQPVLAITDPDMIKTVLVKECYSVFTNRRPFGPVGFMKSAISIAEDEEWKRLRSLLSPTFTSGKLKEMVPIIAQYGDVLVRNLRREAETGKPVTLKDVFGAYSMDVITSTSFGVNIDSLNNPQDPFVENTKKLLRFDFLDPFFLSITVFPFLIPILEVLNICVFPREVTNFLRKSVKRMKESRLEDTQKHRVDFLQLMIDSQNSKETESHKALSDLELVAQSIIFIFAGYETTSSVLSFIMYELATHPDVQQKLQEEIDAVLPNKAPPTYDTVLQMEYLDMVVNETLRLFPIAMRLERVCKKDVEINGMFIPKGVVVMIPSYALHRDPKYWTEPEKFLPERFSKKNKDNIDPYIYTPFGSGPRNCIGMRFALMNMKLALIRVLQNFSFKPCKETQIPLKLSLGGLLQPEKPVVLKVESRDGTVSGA

[4] = Drug uptake in C57BL/6 mouse blood at 6 umol/kg, po dosed in carboxymethyl cellulose 0.5% w/v in water/Tween 80 (99.5/0.5, v/v) measured 4 hrs post dosing by LC/MS/MS analysis; assay type: ADME, organism-based; details: read-out: Drug uptake; outline: as §1
[5] = Drug uptake in C57BL/6 mouse blood at 2 umol/kg, iv dosed in N-methyl pyrrolidone/blank plasma (10:90 v/v) measured 1 hr post dosing by LC/MS/MS analysis; assay type: ADME, organism-based; details: read-out: Drug uptake
Outline: (§2)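 Male C57BL/6 mice, saphenous vein injection under light anesthesia, 5 mL/kg. Blood at 5, 30 min and 1, 2, 4, 6, 8 h; brain at 5 min, 1, 4, 8 h; n = 3/time. LC-MS/MS after acetonitrile precipitation (brain water-homogenized). Noncompartmental analysis, 1/Y weighting, terminal slope from ≥3 points.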

[6] = Oral bioavailability in C57BL/6 mouse at 6 umol/kg dosed in carboxymethyl cellulose 0.5% w/v in water/Tween 80 (99.5/0.5, v/v) by LC/MS/MS analysis; assay type: ADME, organism-based; details: in vivo
Outline: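 Oral gavage (10 mL/kg) to male C57BL/6 mice with iv reference segment (2 μmol/kg, NMP/blank plasma 10:90). Noncompartmental analysis of LC-MS/MS blood profiles, 1/Y weighting; %F = dose-normalized oral AUC / dose-normalized iv AUC × 100, assuming linear pharmacokinetics between doses.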

Beta-secretase 1 = Beta-secretase 1 (Homo sapiens, UniProt P56817)
Chain of Beta-secretase 1 (P56817 whole entry): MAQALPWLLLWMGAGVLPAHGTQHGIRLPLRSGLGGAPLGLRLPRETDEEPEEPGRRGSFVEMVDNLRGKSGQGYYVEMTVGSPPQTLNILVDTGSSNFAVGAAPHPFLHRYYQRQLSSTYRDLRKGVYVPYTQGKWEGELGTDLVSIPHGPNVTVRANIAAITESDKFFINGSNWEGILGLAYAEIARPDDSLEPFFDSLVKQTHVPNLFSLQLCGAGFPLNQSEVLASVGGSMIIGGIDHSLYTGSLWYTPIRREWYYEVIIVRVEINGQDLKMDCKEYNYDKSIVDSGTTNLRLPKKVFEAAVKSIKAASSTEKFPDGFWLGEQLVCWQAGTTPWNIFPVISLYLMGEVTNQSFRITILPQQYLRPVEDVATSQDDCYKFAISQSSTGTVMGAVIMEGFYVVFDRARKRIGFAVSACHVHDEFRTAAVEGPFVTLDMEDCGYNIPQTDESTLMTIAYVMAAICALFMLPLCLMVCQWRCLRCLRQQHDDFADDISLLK

[7] = Ratio of drug uptake in brain to blood in C57BL/6 mouse at 2 umol/kg, iv dosed in N-methyl pyrrolidone/blank plasma (10:90 v/v) measured 4 hrs post dosing by LC/MS/MS analysis; assay type: ADME, organism-based; outline: as §2
[8] = Ratio of drug uptake in brain to blood in C57BL/6 mouse at 6 umol/kg, po dosed in carboxymethyl cellulose 0.5% w/v in water/Tween 80 (99.5/0.5, v/v) measured 4 hrs post dosing by LC/MS/MS analysis; assay type: ADME, organism-based; outline: as §1
Brain [9] = test: Drug uptake in C57BL/6 mouse brain at 60 umol/kg, po dosed in carboxymethyl cellulose 0.5% w/v in water/Tween 80 (99.5/0.5, v/v) measured 1 hr post dosing by LC/MS/MS analysis; assay type: ADME, organism-based; details: in vivo; outline: as §1
Cathepsin D = Cathepsin D (Homo sapiens, UniProt P07339); test: Inhibition of human recombinant CatD using Mca-GKPILFFRLK(DNP)-dR-NH2 as substrate after 1 hr by fluorescence analysis
Chain of Cathepsin D (P07339 65-162 limits assumed): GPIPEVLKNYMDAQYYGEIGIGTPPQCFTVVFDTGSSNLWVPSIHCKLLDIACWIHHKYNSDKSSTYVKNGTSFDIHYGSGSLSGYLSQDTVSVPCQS
Chain of Cathepsin D (P07339 169-412 limits assumed): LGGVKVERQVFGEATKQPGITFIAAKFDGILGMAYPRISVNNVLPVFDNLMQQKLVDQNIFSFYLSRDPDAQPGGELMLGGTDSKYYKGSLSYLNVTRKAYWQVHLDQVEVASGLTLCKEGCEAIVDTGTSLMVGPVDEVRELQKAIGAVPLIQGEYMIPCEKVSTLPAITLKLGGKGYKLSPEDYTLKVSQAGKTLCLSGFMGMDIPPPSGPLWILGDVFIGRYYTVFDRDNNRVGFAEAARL

Row | concentration at 4 h [1] | AUC(0-inf) [2] | Drug uptake (Brain [3]) | IC50 (Cytochrome P450 3A4) | concentration at 4 h [4] | concentration at 1 h [5] | bioavailability [6] | IC50 (Beta-secretase 1) | Kp at 4 h [7] | Kp at 4 h [8] | Drug uptake (Brain [9]) | IC50 (Cathepsin D) | Compound
1 | 190 nM | 4.07 µM·h | 0.15 nmol/g | 300 nM | – | – | – | – | – | – | – | – | CC(C)(C)c1cccc(CN[C@H]2CS(=O)(=O)C[C@@H](Cc3cc(F)c(N)c(OC(C(F)(F)F)C(F)(F)F)c3)[C@@H]2O)c1
2 | – | – | – | – | 10 nM | 60 nM | 52% | 6 nM | 1 | 11 | 1.19 nmol/g | 690 nM | CC(C)(C)c1cccc(CN[C@H]2CS(=O)(=O)C[C@@H](Cc3cc(F)c(N)c(OCC(F)(F)F)c3)[C@@H]2O)c1
